Data reported in ChEMBL document CHEMBL1127442, “Triazolinone biphenylsulfonamide derivatives as orally active angiotensin II antagonists with potent AT1 receptor affinity and enhanced AT2 affinity” (J Med Chem, 1994).
Several values for one entry are separate records, joined by “and”; a condition that tells them apart may be missing. Equal values may be shown once. Activity calls are given as the source filed them. The rule behind the calls is not given here.

Key:
Rattus norvegicus [1] = experiment: Inhibition of AII pressor response by the compound in conscious, normotensive rats, at 3 (mg/kg) peroral dose; assay type: functional
Summary of the method: (§1)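 Male Sprague-Dawley rats (300-400 g) were conscious and catheterized for iv dosing and arterial pressure. Compound was given iv or po as the potassium salt in water, with PEG 400 for some oral doses. […] Peak inhibition is the mean of ≥2 rats.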

Rattus norvegicus [2] = experiment: (§2) Time from onset of action until significant (i.e., >=30%) inhibition of pressor response is no longer observed, at 1 (mg/kg) intravenous dose; assay type: functional
[3] = target: T1, Type-2 angiotensin II receptor (Rattus norvegicus, UniProt P35351); experiment: In vitro inhibitory activity against angiotensin II rat midbrain AT2 receptor using radioligand [125I]-Sar Ile-AII
T1 sequence (P35351 whole entry): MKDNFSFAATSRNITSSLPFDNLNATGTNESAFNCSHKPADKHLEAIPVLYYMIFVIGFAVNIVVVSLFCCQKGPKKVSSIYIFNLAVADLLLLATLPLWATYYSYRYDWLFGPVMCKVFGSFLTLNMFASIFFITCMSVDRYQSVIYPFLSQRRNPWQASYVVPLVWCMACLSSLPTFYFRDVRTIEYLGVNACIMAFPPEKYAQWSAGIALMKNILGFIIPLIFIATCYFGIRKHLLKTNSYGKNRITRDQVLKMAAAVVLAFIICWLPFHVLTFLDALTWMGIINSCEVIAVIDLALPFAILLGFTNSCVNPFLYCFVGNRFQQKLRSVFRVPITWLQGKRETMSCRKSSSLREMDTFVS
Summary of the method: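 Dithiothreitol ([…]) was added to the assay mixture to abolish residual AT1 binding. Tubes were run in duplicate, and IC50 came from nonlinear regression of displacement curves.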

Rattus norvegicus [4] = experiment: (§3) Time from onset of action until significant (i.e., >=30%) inhibition of pressor response is no longer observed, at 3 (mg/kg) peroral dose; assay type: functional
Rattus norvegicus [5] = experiment: Inhibition of AII pressor response by the compound in conscious, normotensive rats, at 1 (mg/kg) intravenous dose; assay type: functional; summary of the method: as §1
[6] = target: T2, Type-1 angiotensin II receptor (Oryctolagus cuniculus, UniProt P34976); experiment: In vitro inhibitory activity against angiotensin II rabbit aorta AT1 receptor using radioligand [125I]-Sar Ile-AII; assay type: tissue-based
T2 sequence (P34976 whole entry): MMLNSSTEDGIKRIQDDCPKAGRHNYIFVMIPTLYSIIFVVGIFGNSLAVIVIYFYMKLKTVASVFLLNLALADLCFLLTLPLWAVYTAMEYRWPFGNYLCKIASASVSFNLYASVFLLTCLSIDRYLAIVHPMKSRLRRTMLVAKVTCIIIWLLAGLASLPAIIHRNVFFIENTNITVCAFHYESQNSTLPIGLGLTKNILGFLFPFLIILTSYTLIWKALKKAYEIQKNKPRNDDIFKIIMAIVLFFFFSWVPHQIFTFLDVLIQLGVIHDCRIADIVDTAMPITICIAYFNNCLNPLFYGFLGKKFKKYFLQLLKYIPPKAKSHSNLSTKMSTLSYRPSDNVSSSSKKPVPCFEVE

Rattus norvegicus [7] = experiment: Inhibition of AII pressor response by the compound in conscious, normotensive rats, at 0.1 (mg/kg) peroral dose; assay type: functional; summary of the method: as §1
Rattus norvegicus [8] = experiment: Time from onset of action until significant (i.e., >=30%) inhibition of pressor response is no longer observed, at 0.1 (mg/kg) intravenous dose; assay type: functional
Summary of the method: (§4)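 Conscious catheterized male Sprague-Dawley rats received compound iv or po as the water-soluble potassium salt, or in PEG 400 orally. AII (0.1 μg/kg iv) boluses were repeated at intervals while the compound was active.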

Rattus norvegicus [9] = experiment: Inhibition of AII pressor response by the compound in conscious, normotensive rats, at 0.1 (mg/kg) intravenous dose; assay type: functional; summary of the method: as §1
Rattus norvegicus [10] = experiment: Inhibition of AII pressor response by the compound in conscious, normotensive rats, at 0.3 (mg/kg) intravenous dose; assay type: functional; summary of the method: as §1
Rattus norvegicus [11] = experiment: Time from onset of action until significant (i.e., >=30%) inhibition of pressor response is no longer observed, at 0.1 (mg/kg) peroral dose; assay type: functional; summary of the method: as §4
Rattus norvegicus [12] = experiment: (§5) Time from onset of action until significant (i.e., >=30%) inhibition of pressor response is no longer observed, at 0.3 (mg/kg) peroral dose; assay type: functional; summary of the method: as §4
Rattus norvegicus [13] = experiment: Time from onset of action until significant (i.e., >=30%) inhibition of pressor response is no longer observed, at 1 (mg/kg) peroral dose; assay type: functional; summary of the method: as §4
Rattus norvegicus [14] = experiment: Inhibition of AII pressor response by the compound in conscious, normotensive rats, at 0.3 (mg/kg) peroral dose; assay type: functional; summary of the method: as §1
Monkey [15] = experiment: Time from onset of action until significant (i.e., >=30%) inhibition of pressor response is no longer observed, at 10 (mg/kg) peroral dose
[16] = Inhibition of AII pressor response by the compound in conscious, normotensive rhesus monkeys, at 0.3 (mg/kg) intravenous dose
Monkey [17] = experiment: as §5; assay type: functional, Cercopithecidae; conditions: in the assay text read “intravenous” for “peroral”
Monkey [18] = experiment: as §2; assay type: functional, Cercopithecidae
[19] = Inhibition of AII pressor response by the compound in conscious, normotensive rhesus monkeys, at 1 (mg/kg) intravenous dose
Rattus norvegicus [20] = experiment: Time from onset of action until significant (i.e., >=30%) inhibition of pressor response is no longer observed, at 3 (mg/kg) intravenous dose; assay type: functional; summary of the method: as §4
Rattus norvegicus [21] = experiment: Inhibition of AII pressor response by the compound in conscious, normotensive rats, at 3 (mg/kg) intravenous dose; assay type: functional; summary of the method: as §1
Rattus norvegicus [22] = experiment: Time from onset of action until significant (i.e., >=30%) inhibition of pressor response is no longer observed, at 0.3 (mg/kg) peroral dose; NA= Not active; assay type: functional, organism-based; summary of the method: as §4
Rattus norvegicus [23] = experiment: Inhibition of AII pressor response by the compound in conscious, normotensive rats, at 1 (mg/kg) peroral dose; assay type: functional; summary of the method: as §1
Monkey [24] = experiment: as §3; assay type: functional, Cercopithecidae
Monkey [25] = experiment: Inhibition of AII pressor response by the compound in conscious, normotensive monkey, at 3 (mg/kg) peroral dose; assay type: functional, Cercopithecidae
Summary of the method: (§6)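 Rhesus monkeys were conscious, given furosemide (5 mg/kg iv) the prior evening, and fasted 18 h with water available. They sat chaired with minimal restraint. AII and iv compound went through saphenous or brachial vein catheters, and oral compound by nasogastric tube. Peak % inhibition of the AII pressor response was measured otherwise as in the rat protocol.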

Monkey [26] = experiment: Inhibition of AII pressor response by the compound in conscious, normotensive monkey, at 10 (mg/kg) peroral dose; assay type: functional, Cercopithecidae; summary of the method: as §6
Monkey [27] = conditions: Cercopithecidae
Monkey [28] = experiment: Inhibition of AII pressor response by the compound in conscious, normotensive monkey, at 3 (mg/kg) peroral dose; NA= Not active; assay type: functional, organism-based; conditions: Cercopithecidae; summary of the method: as §6
Monkey [29] = experiment: Time from onset of action until significant (i.e., >=30%) inhibition of pressor response is no longer observed, at 10 (mg/kg) peroral dose; assay type: functional, Cercopithecidae
Summary of the method: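 Conscious rhesus monkeys were pretreated with furosemide (5 mg/kg iv) and fasted 18 h. Compound was given orally by nasogastric tube, and AII challenges were given iv via a venous catheter, otherwise as in rats.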

Monkey [30] = experiment: Inhibition of AII pressor response by the compound in conscious, normotensive monkey, at 0.3 (mg/kg) intravenous dose; assay type: functional, Cercopithecidae; summary of the method: as §6

Structure (SMILES)	Duration (Rattus norvegicus [2])	IC50 [3]	Inhibition (Rattus norvegicus [5])	IC50 [6]	Inhibition (Rattus norvegicus [10])	Duration (Rattus norvegicus [12])	Duration (Rattus norvegicus [13])	Inhibition (Rattus norvegicus [14])	Inhibition (Rattus norvegicus [23])	further results
O=C(NS(=O)(=O)c1ccccc1-c1ccc(Cn2c(CCCC(F)(F)F)nn(-c3ccccc3C(F)(F)F)c2=O)cc1)c1ccccc1Cl	2.4 h	910 nM	67%	0.36 nM						Inhibition (Rattus norvegicus [1]): 76%; Duration (Rattus norvegicus [4]): >24 h
CCCCc1nn(-c2ccccc2C(F)(F)F)c(=O)n1Cc1ccc(-c2ccccc2S(=O)(=O)NC(=O)OC(C)(C)C)cc1	>6 h	17 nM		0.45 nM	78%	>4.5 h and >3.5 h	>6 h	81%		Inhibition (Rattus norvegicus [7]): 77%; Duration (Rattus norvegicus [8]): >4.5 h; Inhibition (Rattus norvegicus [9]): 76%; Duration (Rattus norvegicus [11]): >3 h
CCCCc1nn(-c2ccccc2C(F)(F)F)c(=O)n1Cc1ccc(-c2ccccc2S(=O)(=O)NC(=O)c2ccccc2)cc1.ClCCl		300 nM		0.43 nM	31%	<0.5 h				Duration (Monkey [15]): >4 h; Inhibition [16]: 80%; Duration (Monkey [17]): 5 h; Duration (Monkey [18]): >6 h; Inhibition [19]: 88%; Duration (Rattus norvegicus [20]): >6 h; inhibition (Rattus norvegicus [14]): inactive; Inhibition (Rattus norvegicus [21]): 87%; Duration (Rattus norvegicus [22]): inactive
CCCCc1nn(-c2ccccc2C(F)(F)F)c(=O)n1Cc1ccc(-c2ccccc2S(=O)(=O)NC(=O)C2CC2(C)C)cc1 (centres undefined)		220 nM		0.36 nM	84%	>5.5 h	>6 h		76%	Duration (Monkey [17]): 3.5 h
CCCCc1nn(-c2ccccc2C(F)(F)F)c(=O)n1Cc1ccc(-c2ccccc2S(=O)(=O)NC(=O)c2ccco2)cc1	>6 h	120 nM	85%	0.26 nM			3.7 h		70%	Duration (Monkey [24]): 4 h; Inhibition (Monkey [25]): 54%
CCCCc1nn(-c2ccccc2C(F)(F)F)c(=O)n1Cc1ccc(-c2ccccc2S(=O)(=O)NC(=O)C(C)C)cc1	>6 h	150 nM	100%	0.8 nM			1.3 h		45%	
CCCCc1nc(Cl)c(CO)n1Cc1ccc(-c2ccccc2-c2nnn[nH]2)cc1 [LOSARTAN]			78%		52%	5.5 h			58%	Inhibition (Monkey [26]): 50%; Duration (Monkey [27]): inactive; inhibition (Monkey [28]): inactive; Duration (Monkey [17]): 0.1 h; Duration (Monkey [29]): 2.1 h; Inhibition (Monkey [30]): 49%; Duration (Rattus norvegicus [20]): >6 h
CCCCc1nn(-c2ccccc2C(F)(F)F)c(=O)n1Cc1ccc(-c2ccccc2S(=O)(=O)NC(=O)c2sccc2Cl)cc1	>6 h	30 nM	90%	0.27 nM		>5 h		64%		
CCCCc1nn(-c2ccccc2C(F)(F)F)c(=O)n1Cc1ccc(-c2ccccc2S(=O)(=O)NC(=O)c2occc2C)cc1	>6 h	46 nM	92%	0.21 nM			>3.5 h		71%	
CCCCc1nn(-c2ccccc2C(F)(F)F)c(=O)n1Cc1ccc(-c2ccccc2S(=O)(=O)NC(=O)c2ccccc2C)cc1	>6 h	110 nM	89%	0.56 nM			>2 h		57%	
CCCCc1nn(-c2ccccc2C(F)(F)F)c(=O)n1Cc1ccc(-c2ccccc2S(=O)(=O)NC(=O)CC(C)(C)C)cc1		46 nM		1.1 nM	69%	>5.5 h				
CCCCc1nn(-c2ccccc2C(F)(F)F)c(=O)n1Cc1ccc(-c2ccccc2S(=O)(=O)NC(=O)OCC(C)C)cc1	>6 h	170 nM	72%	0.42 nM	65%	>5 h and >3.5 h	>5 h	61%	63%	
CCCCc1nn(-c2ccccc2C(F)(F)F)c(=O)n1Cc1ccc(-c2ccccc2S(=O)(=O)NC(=O)C2CC2(F)F)cc1 (centres undefined)	>5 h	86 nM	80%	0.64 nM		>4 h		59%		
